In ChEMBL document CHEMBL4130408, “Photoactivation provides a mechanistic explanation for pan-assay interference behaviour of 2-aminopyrroles in lipoxygenase inhibition” (Eur J Med Chem, 2017):

Biological target: T1, Polyunsaturated fatty acid lipoxygenase ALOX15 (Homo sapiens) (UniProt P16050)
T1 sequence (whole entry): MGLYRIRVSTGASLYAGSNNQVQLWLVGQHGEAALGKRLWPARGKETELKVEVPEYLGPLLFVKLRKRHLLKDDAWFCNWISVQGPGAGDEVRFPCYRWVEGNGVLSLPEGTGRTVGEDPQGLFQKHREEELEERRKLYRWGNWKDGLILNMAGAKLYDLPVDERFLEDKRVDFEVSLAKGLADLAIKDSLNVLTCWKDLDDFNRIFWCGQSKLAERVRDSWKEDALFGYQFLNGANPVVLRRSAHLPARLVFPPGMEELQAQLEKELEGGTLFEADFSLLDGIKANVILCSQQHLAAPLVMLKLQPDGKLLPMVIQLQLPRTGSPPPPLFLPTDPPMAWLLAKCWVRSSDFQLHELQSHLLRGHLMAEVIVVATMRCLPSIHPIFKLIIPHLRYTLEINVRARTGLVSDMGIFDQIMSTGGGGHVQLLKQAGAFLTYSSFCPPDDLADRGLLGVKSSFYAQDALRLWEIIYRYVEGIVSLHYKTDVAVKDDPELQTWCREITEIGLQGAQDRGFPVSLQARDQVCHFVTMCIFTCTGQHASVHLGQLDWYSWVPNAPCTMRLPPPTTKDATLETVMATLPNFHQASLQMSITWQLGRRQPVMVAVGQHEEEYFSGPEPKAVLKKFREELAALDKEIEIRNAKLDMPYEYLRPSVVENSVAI
Assay: Inhibition of recombinant human 15-LOX-1 expressed in Escherichia coli BL21(DE3) assessed as residual activity at 50 uM using linoleic acid as substrate preincubated for 10 mins followed by substrate addition
Outline: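 h-15-LOX-1 (1:100 enzyme stock, 1:400 final) preincubated 10 min at room temperature with inhibitor in 25 mM HEPES pH 7.4, then linoleic acid added to 25 µM final (inhibitor 50 µM final). 13(S)-HpODE formation read as A234 over time, rate taken from linear part within first 16 min; no-inhibitor = 100%, no-enzyme = 0%. Triplicate.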

SMILES	Activity [%]
Nc1[nH]c(C(=O)c2ccccc2)c(-c2ccccc2C(F)(F)F)c1C(=O)c1cccs1	86.4
COC(=O)c1c(N)[nH]c(C(=O)c2ccccc2)c1-c1ccc(Br)cc1	94
COc1ccc(-c2c(C(=O)c3ccccc3)[nH]c(N)c2C(=O)c2ccccc2)cc1OC	97.9 to 105
Nc1[nH]c(C(=O)c2ccc(Br)cc2)c(-c2ccc(Br)cc2)c1C(=O)NC1CC1	95
COc1cc(-c2c(C(=O)c3ccccc3)[nH]c(N)c2C(N)=O)ccc1O	98.8
Cc1ccc(-c2c(C(=O)c3ccccc3)[nH]c(N)c2C(=O)NCCc2c[nH]c3ccccc23)cc1	33.3
COc1cc(-c2c(C(=O)c3ccccc3)[nH]c(N)c2C(=O)NCCc2c[nH]c3ccccc23)ccc1F	37.1
Nc1[nH]c(C(=O)c2ccccc2)c(-c2cccnc2)c1C(=O)c1ccccc1	84.9
N#Cc1c(N)[nH]c(C(=O)c2ccccc2)c1-c1ccc(Cl)cc1	92.2
Nc1[nH]c(C(=O)c2ccc(Br)cc2)c(-c2ccccc2Br)c1C(=O)NCCc1c[nH]c2ccccc12	83.1
Nc1[nH]c(C(=O)c2ccccc2)c(-c2ccccc2Br)c1C(=O)NCCc1ccc(Cl)cc1Cl	93.8
Nc1[nH]c(C(=O)c2ccccc2)c(-c2ccc3ccccc3c2)c1C(=O)NCc1ccc(F)cc1	86
Nc1[nH]c(C(=O)c2ccccc2)c(-c2ccc(Cl)c(Cl)c2)c1C(=O)NCCc1c[nH]c2ccccc12	36.8
Nc1[nH]c(C(=O)c2ccccc2)c(-c2ccccn2)c1C(=O)c1c[nH]c2ccc(Br)cc12	55.3
Nc1[nH]c(C(=O)c2ccccc2)c(-c2ccccc2Br)c1C(=O)NCCc1c[nH]c2ccccc12	61.9
Nc1[nH]c(C(=O)c2ccccc2)c(-c2cccc3ccccc23)c1C(=O)NC1CCCCC1	65.6
Nc1[nH]c(C(=O)c2ccccc2)c(-c2ccc3ccccc3c2)c1C(=O)NCc1cccc2ccccc12	98.6
Nc1[nH]c(C(=O)c2ccccc2)c(-c2ccc(Cl)cc2Br)c1C(=O)c1cccs1	91.2
COc1ccc(C(=O)c2[nH]c(N)c(C(=O)c3ccccc3)c2-c2ccc(OC)c(OC)c2)cc1	95.7
Nc1[nH]c2cc(C(F)(F)F)ccc2c1C(=O)NCc1ccc(F)cc1	102
Nc1[nH]c(C(=O)c2ccccc2)c(-c2ccc(C(F)(F)F)cc2)c1C(=O)NCCc1c[nH]c2ccccc12	43.5
Nc1[nH]c(C(=O)c2ccccc2)c(-c2ccc(Cl)cc2)c1C(=O)NCc1ccccc1	97.3
Nc1[nH]c(C(=O)c2ccccc2)c(-c2ccc(Cl)cc2)c1C(=O)c1c[nH]c2cc(F)ccc12	86.5 to 87.5
Nc1[nH]c(C(=O)c2ccccc2)c(-c2ccccc2C(F)(F)F)c1C(=O)NCc1ccc(F)cc1	92.2
Nc1[nH]c(C(=O)c2ccc(Br)cc2)c(-c2cccc3ccccc23)c1C(=O)NCCc1c[nH]c2ccccc12	46.7
Nc1[nH]c2cc(C(F)(F)F)ccc2c1C(=O)N1CCN(CCc2ccccc2)CC1	109

SMILES	Activity [%]
Nc1[nH]c(C(=O)c2ccc(Br)cc2)c(-c2ccc(Br)cc2)c1C(=O)NCc1cccc2ccccc12	77.6
Nc1[nH]c(C(=O)c2ccccc2)c(-c2cc(F)ccc2Br)c1C(=O)NCCc1c[nH]c2ccccc12	-29.7
Nc1[nH]c(C(=O)c2ccc(Br)cc2)c(-c2ccc(Cl)cc2)c1C(=O)NCCc1c[nH]c2ccccc12	19.3
CC(NC(=O)c1c(N)[nH]c(C(=O)c2ccccc2)c1-c1ccccc1Br)c1cccc2ccccc12 (stereo unspecified)	71.3
CCCCNC(=O)c1c(N)[nH]c(C(=O)c2ccccc2)c1-c1ccc(Cl)cc1	104
COc1ccc(C(=O)c2[nH]c(N)c(C(=O)NCCc3c[nH]c4ccccc34)c2-c2ccccc2C(F)(F)F)cc1	97.2
CC(C)(C)C(=O)c1c(N)[nH]c(C(=O)c2ccccc2)c1-c1ccc([N+](=O)[O-])cc1	110
Nc1[nH]c(C(=O)c2ccc(Br)cc2)c(-c2ccc(Br)cc2)c1C(=O)NCc1ccc(F)cc1	102
Nc1[nH]c(C(=O)c2ccc(Br)cc2)c(-c2ccncc2)c1C(=O)c1ccccc1	109
Nc1[nH]c(C(=O)c2ccc(Br)cc2)c(-c2ccc(Cl)cc2Cl)c1C(=O)NCCc1c[nH]c2ccccc12	69.3
Nc1[nH]c(C(=O)c2ccccc2)c(-c2ccc(Cl)cc2F)c1C(=O)NCCc1c[nH]c2ccccc12	74.8
Nc1[nH]c(C(=O)c2ccccc2)c(-c2ccc3ccccc3c2)c1C(=O)NCc1ccc(-c2ccccc2)cc1	122
Nc1[nH]c(C(=O)c2ccccc2)c(-c2ccc(Br)cc2)c1C(=O)NCCCN1CCOCC1	104
Nc1[nH]c(C(=O)c2ccccc2)c(-c2ccccc2Br)c1C(=O)NCc1ccc(-c2ccccc2)cc1	91.3
Nc1[nH]c(C(=O)c2ccccc2)c(-c2ccc([N+](=O)[O-])cc2)c1C(=O)N1CCC(CO)CC1	85
COc1ccc(C(=O)c2[nH]c(N)c(C(N)=O)c2-c2ccc(OC)c(OC)c2)cc1	58
Nc1[nH]c(C(=O)c2ccccc2)c(-c2ccc(Cl)cc2)c1C(=O)c1c[nH]c2ccc(Br)cc12	50.9
Nc1[nH]c(C(=O)c2ccccc2)c(-c2ccc(Cl)c(F)c2)c1C(=O)c1c[nH]c2ccccc12	91.7
CN(C)CCCNC(=O)c1c(N)[nH]c(C(=O)c2ccc(Br)cc2)c1-c1ccc(Br)cc1	114
COc1ccc(C(=O)c2[nH]c(N)c(C(N)=O)c2-c2ccc(O)c(OC)c2)cc1	67.1
COc1ccc(C(=O)c2[nH]c(N)c(C(=O)c3c[nH]c4ccccc34)c2-c2ccc(F)c(OC)c2)cc1	75.8
Nc1[nH]c(C(=O)c2ccccc2)c(-c2ccc3ccccc3c2)c1C(=O)NCCc1ccc(Cl)cc1	80.6
Nc1[nH]c(C(=O)c2ccccc2)c(-c2ccccc2Br)c1C(=O)c1cccs1	59.8
NC(=O)c1c(N)[nH]c(C(=O)c2ccccc2)c1-c1ccc(Br)cc1	99.3
Nc1[nH]c(C(=O)c2ccccc2)c(-c2ccc(Cl)cc2)c1C(=O)N1CCCC1	123
Nc1[nH]c(C(=O)c2ccccc2)c(-c2ccccn2)c1C(=O)NCCCCl	92.1

SMILES	Activity [%]
COc1ccc(C(=O)c2[nH]c(N)c(C(=O)NCCc3c[nH]c4ccccc34)c2-c2ccc(OC)c(OC)c2)cc1	70.3
COC(=O)c1c(N)[nH]c(C(=O)c2ccccc2)c1-c1ccccc1Br	74.8
COc1ccc(-c2c(C(=O)c3ccccc3)[nH]c(N)c2C(=O)c2ccc(Br)cc2)cc1OC	94.7
Nc1[nH]c(C(=O)c2ccccc2)c(-c2cccc(C(F)(F)F)c2)c1C(=O)c1c[nH]c2ccccc12	114
Nc1[nH]c(C(=O)c2ccccc2)c(-c2ccc(Br)cc2)c1C(=O)c1ccc(Br)cc1	62.2
Nc1[nH]c(C(=O)c2ccccc2)c(-c2ccccc2C(F)(F)F)c1C(=O)NC1CCCCC1	101
COc1ccc(C(=O)c2[nH]c(N)c(C(=O)c3c[nH]c4ccccc34)c2-c2ccc(OC)cc2)cc1	89.4
Nc1[nH]c(C(=O)c2ccc(Br)cc2)c(-c2ccc3c(c2)OCO3)c1C(=O)NCCc1c[nH]c2ccccc12	75.9
Nc1[nH]c(C(=O)c2ccccc2)c(-c2ccccc2Br)c1C(=O)NC1CCCCC1	86.7
Nc1[nH]c(C(=O)c2ccccc2)c(-c2ccccn2)c1C(=O)c1c[nH]c2cc(F)ccc12	98.5
CC(C)(C)C(=O)c1c(N)[nH]c(C(=O)c2ccccc2)c1-c1ccc(C(F)(F)F)cc1	86.9
COc1ccccc1CCNC(=O)c1c(N)[nH]c(C(=O)c2ccccc2)c1-c1ccc(Cl)cc1Cl	91.7
Nc1[nH]c(C(=O)c2ccc(Br)cc2)c(-c2ccc(Br)cc2)c1C(=O)NC1CCCCC1	83.4
Nc1[nH]c(C(=O)c2ccccc2)c(-c2cccc(C(F)(F)F)c2)c1C(=O)NCc1cccc2ccccc12	2.31
CC(C)(C)C(=O)c1c(N)[nH]c(C(=O)c2ccccc2)c1-c1ccc(Cl)cc1Cl	79.9
NC(=O)c1c(N)[nH]c(C(=O)c2ccccc2)c1-c1ccc2c(c1)OCO2	92.3
Nc1[nH]c(C(=O)c2ccccc2)c(-c2ccccc2C(F)(F)F)c1C(=O)c1c[nH]c2ccccc12	94.1
Nc1[nH]c(C(=O)c2ccccc2)c(-c2ccncc2)c1C(=O)NCCc1c[nH]c2ccccc12	106
Nc1[nH]c(C(=O)c2ccc(Br)cc2)c(-c2ccc3ccccc3c2)c1C(=O)NCCc1c[nH]c2ccccc12	36
CC(C)(C)C(=O)c1c(N)[nH]c(C(=O)c2ccccc2)c1-c1ccccc1	112
Cc1cc(C)cc(-c2c(C(=O)c3ccccc3)[nH]c(N)c2C(=O)NCCc2c[nH]c3ccccc23)c1	-47.3
NC(=O)c1c(N)[nH]c(C(=O)c2ccccc2)c1-c1ccncc1	98.9
Nc1[nH]c(C(=O)c2ccc(Br)cc2)c(-c2ccc(F)cc2)c1C(=O)NCCc1c[nH]c2ccccc12	68.9
Cc1[nH]c2ccccc2c1C(=O)c1c(N)[nH]c(C(=O)c2ccccc2)c1-c1ccc(Cl)cc1	79.7
